Test results published in article PMC8268672 (Bioorganic Chemistry, 2021).
In brackets after ≈: the same amount, converted by molar mass.

Tests used:
Assay type in all cases: cell-based
[1] = system: Escherichia coli (ATCC 8739); assay: MIC, broth microdilution; conditions: ATCC8739, read-out: Minimum inhibitory concentration (MIC), EC
Outline: (§1)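 Broth microdilution per CLSI in Mueller-Hinton broth, using two-fold serial dilutions of test compound and reference drugs from 512 to 0.25. Bacterial broth cultures were grown 2-6 h to 0.5 McFarland turbidity, then diluted with sterile solution to the final inoculum. MIC is reported in µg/mL.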

[2] = system: Pseudomonas aeruginosa (MCCB 0035); assay: MIC, broth microdilution; conditions: read-out: Minimum inhibitory concentration (MIC), PA
Outline: as §1

[3] = system: Klebsiella aerogenes (NCIM-2098); assay: MIC, broth microdilution; conditions: NCIM2098, read-out: Minimum inhibitory concentration (MIC), KA
Outline: (§2)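 Antibacterial MICs by CLSI broth microdilution in Mueller-Hinton broth. Test compounds and standard drugs are serially diluted two-fold from 512 to 0.25. The bacterial broth culture is grown 2-6 h to a 0.5 McFarland turbidity, then adjusted with sterile solution to the final inoculum.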

[4] = system: Staphylococcus aureus (ATCC 29213); assay: MIC, broth microdilution; conditions: ATCC29213, read-out: Minimum inhibitory concentration (MIC), SA
Outline: as §2

[5] = system: Bacillus cereus (NCIM-2458); assay: MIC, broth microdilution; conditions: NCIM2458, read-out: Minimum inhibitory concentration (MIC), BC
Outline: as §1

[6] = system: Aspergillus niger (NCIM 2191); assay: MIC, broth microdilution; conditions: NCIM2191, read-out: Minimum inhibitory concentration (MIC), AN
Outline: (§3)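 Antifungal MICs by CLSI broth microdilution in Sabouraud liquid medium. Test compounds and standard drugs are serially diluted two-fold from 512 to 0.25. The fungal broth culture is grown 24 h at 35 °C to a 0.5 McFarland turbidity, then adjusted with sterile solution to the final inoculum.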

[7] = system: Candida albicans (NCIM 2087); assay: MIC, broth microdilution; conditions: NCIM2087, read-out: Minimum inhibitory concentration (MIC), CA
Outline: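 CLSI broth microdilution in Sabouraud liquid medium, with test compound two-fold serially diluted from 512 to 0.25. Fungal broth culture grown 24 h at 35 °C to 0.5 McFarland turbidity, then adjusted with sterile solution to a final […] inoculum. MIC expressed in µg/mL.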

[8] = system: Aspergillus fumigatus (NCIM 2081); assay: MIC, broth microdilution; conditions: NCIM2081, read-out: Minimum inhibitory concentration (MIC), AF
Outline: as §3

[9] = system: Cryptococcus neoformans (ATCC 9011); assay: MIC, broth microdilution; conditions: ATCC9011, read-out: Minimum inhibitory concentration (MIC), CN
Outline: as §3

[10] = system: Escherichia coli (ATCC 8739); assay: Agar disk diffusion, inhibition zone; conditions: 100 µg/8 mm disc, triplicate, mean ± SD
Outline: (§4)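 Agar disk diffusion on Mueller-Hinton agar plates seeded with a standard bacterial suspension. Test compound stock in DMSO, diluted with distilled water; 8 mm sterile filter-paper discs soaked in the solution. Ampicillin was the reference. Plates incubated at 35 °C for 24 h, in triplicate. Read-out is the average inhibition-zone diameter (mm) around each disc.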

[11] = system: Pseudomonas aeruginosa (MCCB 0035); assay: Agar disk diffusion, inhibition zone; conditions: 100 µg/8 mm disc, triplicate, mean ± SD
[12] = system: Salmonella typhimurium (NCIM-2501); assay: Agar disk diffusion, inhibition zone; conditions: 100 µg/8 mm disc, triplicate, mean ± SD
[13] = system: Klebsiella aerogenes (NCIM-2098); assay: Agar disk diffusion, inhibition zone; conditions: 100 µg/8 mm disc, triplicate, mean ± SD
[14] = system: Staphylococcus aureus (ATCC 29213); assay: Agar disk diffusion, inhibition zone; conditions: 100 µg/8 mm disc, triplicate, mean ± SD
Outline: as §4

[15] = system: Bacillus cereus (NCIM-2458); assay: Agar disk diffusion, inhibition zone; conditions: 100 µg/8 mm disc, triplicate, mean ± SD
[16] = system: Lactobacillus casei (NCIM-2651); assay: Agar disk diffusion, inhibition zone; conditions: 100 µg/8 mm disc, triplicate, mean ± SD
[17] = system: Streptococcus pneumonia (ATCC 49619); assay: Agar disk diffusion, inhibition zone; conditions: 100 µg/8 mm disc, triplicate, mean ± SD
[18] = system: Aspergillus niger (NCIM 2191); assay: Agar disk diffusion, inhibition zone; conditions: 100 µg/8 mm disc, triplicate, mean ± SD
Outline: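 For the fungal strain, discs soaked in test compound solution (DMSO stock diluted with distilled water) sat on seeded Mueller-Hinton agar. Clotrimazole was the reference. Incubation ran 48 h at 35 °C, in triplicate. Zone of growth inhibition recorded in mm as the mean diameter around each disc.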

[19] = system: Candida albicans (NCIM 2087); assay: Agar disk diffusion, inhibition zone; conditions: 100 µg/8 mm disc, triplicate, mean ± SD
[20] = system: Aspergillus fumigatus (NCIM 2081); assay: Agar disk diffusion, inhibition zone; conditions: 100 µg/8 mm disc, triplicate, mean ± SD
[21] = system: Cryptococcus neoformans (ATCC 9011); assay: Agar disk diffusion, inhibition zone; conditions: 100 µg/8 mm disc, triplicate, mean ± SD

Structure (SMILES)	MIC [1] [µg/mL]	MIC [2] [µg/mL]	MIC [3] [µg/mL]	MIC [4] [µg/mL]	MIC [5] [µg/mL]	MIC [6] [µg/mL]	MIC [7] [µg/mL]	MIC [8] [µg/mL]	MIC [9] [µg/mL]	Diameter of growth inhibition zone, EC [10] [mm]	Diameter of growth inhibition zone, PA [11] [mm]	Diameter of growth inhibition zone, ST [12] [mm]	Diameter of growth inhibition zone, KA [13] [mm]	Diameter of growth inhibition zone, SA [14] [mm]	Diameter of growth inhibition zone, BC [15] [mm]	Diameter of growth inhibition zone, LC [16] [mm]	Diameter of growth inhibition zone, SP [17] [mm]	Diameter of growth inhibition zone, AN [18] [mm]	Diameter of growth inhibition zone, CA [19] [mm]	Diameter of growth inhibition zone, AF [20] [mm]	also measured
Cc1ccc(S(=O)(=O)N2C(=O)CSC2c2ccccc2Br)cc1 (stereo not drawn) [5b, 2-(2-Bromophenyl)-3-[(4-methylphenyl)sulfonyl]-1,3-thiazolidin-4-one]	16 (≈ 38.8 µM)	32 (≈ 77.6 µM)	64 (≈ 155 µM)	32 (≈ 77.6 µM)	64 (≈ 155 µM)	64 (≈ 155 µM)	32 (≈ 77.6 µM)	64 (≈ 155 µM)	128 (≈ 310 µM)	14 ± 0.56	15 ± 0.93	12 ± 0.7	10 ± 0.5	16 ± 1.1	10 ± 0.34	10 ± 0.6	08 ± 0.7	10.8 ± 0.51	11.6 ± 0.65	10 ± 0.9	Diameter of growth inhibition zone, CN [21]: 7.2 ± 0.3 mm
Cc1ccc(S(=O)(=O)N2C(=O)CSC2c2ccc(Br)cc2)cc1 (stereo not drawn) [5d, 2-(4-Bromophenyl)-3-[(4-methylphenyl)sulfonyl]-1,3-thiazolidin-4-one]	4 (≈ 9.7 µM)	4 (≈ 9.7 µM)	8 (≈ 19.4 µM)	16 (≈ 38.8 µM)	32 (≈ 77.6 µM)	32 (≈ 77.6 µM)	16 (≈ 38.8 µM)	16 (≈ 38.8 µM)	32 (≈ 77.6 µM)	20 ± 0.9	20 ± 1.1	14 ± 0.6	18 ± 0.3	21 ± 2.3	12 ± 0.4	18 ± 0.44	10 ± 1.6	11.8 ± 0.66	12.9 ± 0.5	9.8 ± 0.5	Diameter of growth inhibition zone, CN [21]: 17 ± 1.0 mm
Cc1ccc(S(=O)(=O)N2C(=O)CSC2c2cccc(Cl)c2)cc1 (stereo not drawn) [5f, 2-(3-Chlorophenyl)-3-[(4-methylphenyl)sulfonyl]-1,3-thiazolidin-4-one]	8 (≈ 21.7 µM)	16 (≈ 43.5 µM)	8 (≈ 21.7 µM)	32 (≈ 87 µM)	32 (≈ 87 µM)	16 (≈ 43.5 µM)	16 (≈ 43.5 µM)	64 (≈ 174 µM)	32 (≈ 87 µM)	18 ± 0.23	18 ± 0.56	14 ± 0.2	18 ± 0.23	20 ± 1.2	12 ± 2.2	14 ± 0.6	18 ± 0.7	11.2 ± 0.6	12 ± 0.35	11.8 ± 1.5	Diameter of growth inhibition zone, CN [21]: 10 ± 0.7 mm
Cc1ccc(S(=O)(=O)N2C(=O)CSC2c2cccc(F)c2)cc1 (stereo not drawn) [5i, 2-(3-Fluorophenyl)-3-[(4-methylphenyl)sulfonyl]-1,3-thiazolidin-4-one]	16 (≈ 45.5 µM)	32 (≈ 91.1 µM)	32 (≈ 91.1 µM)	16 (≈ 45.5 µM)	16 (≈ 45.5 µM)	32 (≈ 91.1 µM)	16 (≈ 45.5 µM)	8 (≈ 22.8 µM)	16 (≈ 45.5 µM)	22.8 ± 0.63	18 ± 0.23	10 ± 0.76	12 ± 0.4	17 ± 0.53	14 ± 0.9	18 ± 1.62	12 ± 0.4	11 ± 0.9	15 ± 0.32	15 ± 0.6	Diameter of growth inhibition zone, CN [21]: 14 ± 1.3 mm
Cc1ccc(S(=O)(=O)N2C(=O)CSC2c2cccc(O)c2)cc1 (stereo not drawn) [5l, 2-(3-Hydroxyphenyl)-3-[(4-methylphenyl)sulfonyl]-1,3-thiazolidin-4-one]	16 (≈ 45.8 µM)	32 (≈ 91.6 µM)	16 (≈ 45.8 µM)	64 (≈ 183 µM)	128 (≈ 366 µM)	64 (≈ 183 µM)	16 (≈ 45.8 µM)	64 (≈ 183 µM)	128 (≈ 366 µM)	17.8 ± 1.1	16 ± 1.5	10 ± 0.3	14 ± 0.4	14 ± 1.2	08 ± 0.5	12 ± 1.6	10 ± 0.5	14 ± 1.5	17 ± 0.5	12 ± 2.3	Diameter of growth inhibition zone, CN [21]: 12 ± 1.4 mm
Cc1ccc(S(=O)(=O)N2C(=O)CSC2c2ccccc2C)cc1 (stereo not drawn) [5r, 2-(2-Methylphenyl)-3-[(4-methylphenyl)sulfonyl]-1,3-thiazolidin-4-one]	64 (≈ 184 µM)	64 (≈ 184 µM)	128 (≈ 368 µM)	64 (≈ 184 µM)	128 (≈ 368 µM)	64 (≈ 184 µM)	64 (≈ 184 µM)	128 (≈ 368 µM)	128 (≈ 368 µM)	15 ± 0.69	16 ± 1.9	08 ± 0.6	08 ± 0.3	14 ± 1.1	08 ± 0.4	10 ± 0.7	08 ± 0.8	9.8 ± 0.9	10 ± 0.6	9.6 ± 0.9	Diameter of growth inhibition zone, CN [21]: 11 ± 0.7 mm
CC1(C)S[C@@H]2[C@H](NC(=O)[C@H](N)c3ccccc3)C(=O)N2[C@H]1C(=O)O [AA, Ampicillin, reference compound]	1 (≈ 2.86 µM)	4 (≈ 11.4 µM)	8 (≈ 22.9 µM)	2 (≈ 5.72 µM)	4 (≈ 11.4 µM)	–	–	–	–	18	17	18	17	21	19	20	17	–	–	–	–
Clc1ccccc1C(c1ccccc1)(c1ccccc1)n1ccnc1 [CL, Clotrimazole, reference compound]	–	–	–	–	–	16 (≈ 46.4 µM)	4 (≈ 11.6 µM)	1 (≈ 2.9 µM)	2 (≈ 5.8 µM)	–	–	–	–	–	–	–	–	23	24	22	Diameter of growth inhibition zone, CN [21]: 19 mm
